ChEMBL document CHEMBL4732250, “Investigations on substituted (2-aminothiazol-5-yl)(imidazo[1,2-a]pyridin-3-yl)methanones for the treatment of Alzheimer's disease” (Bioorg Med Chem, 2021)
Calls of active or inactive are those of the source. No cut-off for these calls is given here.

Columns and labels:
Rattus norvegicus [1] = assay: Antiinflammatory activity in Sprague-Dawley rat acute model of carrageenan-induced paw edema assessed as inhibition of rat paw edema at 50 mg/kg, po pre treated for 1 hr followed by carrageenan-stimulation and measured after 3 hrs by plethysmometeric method relative to control; assay type: functional; settings: time 4 hrs
How it was run: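 SD rats of either sex, 150–200 g, n = 6, dosed orally in 0.2% agar suspension. After 1 h, 0.1 mL 1% carrageenan in saline injected into the left hind sub-plantar paw. Paw volume measured by mercury plethysmometer before and 3 h after injection. % edema inhibition calculated. Mean ± SEM.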

[2] = Toxicity in AlCl3-induced Sprague-Dawley rat assessed as reduction in HCT level at 5 mg/kg, po after 28 days by automated haematology analyser; assay type: organism-based; settings: in vivo, 672 h, time 28 day
How it was run: (§1)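 On day 29 of the AlCl3 model (28 days of oral dosing), blood was drawn from the retro-orbital sinus under isoflurane into heparinized tubes. Haemoglobin and haematocrit were measured on a haematology analyser.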

[3] = Toxicity in AlCl3-induced Sprague-Dawley rat assessed as stomach lesion index at 5 mg/kg, po after 28 days by H and E staining based microscopic method; assay type: organism-based; settings: in vivo, 672 h, time 28 day
How it was run: (§2)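 Gastrointestinal damage in AlCl3-model rats, 28 days of oral dosing. Stomach and intestines were washed in cold PBS 0.01 M pH 7.4 and fixed 24 h in 10% neutral buffered formalin. After a 70% ethanol wash, haemorrhagic damage was measured by digital vernier caliper for the lesion index. HE-stained sections examined microscopically.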

Rattus norvegicus [4] = assay: Antialzheimer activity against AlCl3-induced Sprague-Dawley rat assessed as reduction in hippocampal neuronal degeneration at 5 mg/kg, po after 28 days by H and E staining based microscopic method; assay type: functional, organism-based; settings: time 28.0 day
How it was run: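 Hippocampal neuronal degeneration. After 28 days of oral dosing in 0.2% agar with daily AlCl3 4.2 mg/kg i.p., brain sections were HE-stained and hippocampal regions examined at 100X.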

[5] = Toxicity in AlCl3-induced Sprague-Dawley rat assessed as reduction in HGB level at 5 mg/kg, po after 28 days by automated haematology analyser; assay type: organism-based; settings: in vivo, 672 h, time 28 day; how it was run: as §1
[6] = Toxicity in AlCl3-induced Sprague-Dawley rat assessed as intestine lesion index at 5 mg/kg, po after 28 days by H and E staining based microscopic method; assay type: organism-based; settings: in vivo, 672 h, time 28 day; how it was run: as §2
[7] = Toxicity in AlCl3-induced Sprague-Dawley rat assessed as reduction in serum albumin level at 5 mg/kg, po after 28 days by automated analyser; assay type: organism-based; settings: in vivo, 672 h, time 28 day
How it was run: (§3)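 Under isoflurane, retro-orbital blood was collected into non-heparinized tubes after the 28-day AlCl3 model with oral dosing. Serum % albumin and total protein were measured on an automated clinical chemistry analyser.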

[8] = Toxicity in AlCl3-induced Sprague-Dawley rat assessed as reduction in total protein level at 5 mg/kg, po after 28 days by automated analyser; assay type: organism-based; settings: in vivo, 672 h, time 28 day; how it was run: as §3
Rattus norvegicus [9] = assay: Antiinflammatory activity in Sprague-Dawley rat chronic model of formalin-induced paw edema assessed as inhibition of rat paw edema at 40 mg/kg, po pre treated for 1 hr followed by formalin-stimulation and measured after 3 days by plethysmometeric method relative to control; assay type: functional; settings: 72 h, time 3 day
How it was run: (§4)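 Chronic paw edema. Oral pre-dose in 0.2% agar; after 1 h, 0.1 mL 2% formalin in saline injected into the left hind sub-plantar paw, repeated on 5 consecutive days. Paw volume by plethysmometer. % inhibition of edema size relative to disease control, days 1–5. n = 6, mean ± SEM, one-way ANOVA with Tukey's test.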

Rattus norvegicus [10] = assay: Antiinflammatory activity in Sprague-Dawley rat chronic model of formalin-induced paw edema assessed as inhibition of rat paw edema at 40 mg/kg, po pre treated for 1 hr followed by formalin-stimulation and measured after 5 days by plethysmometeric method relative to control; assay type: functional; settings: 120 h, time 5 day; how it was run: as §4
Rattus norvegicus [11] = assay: Antiinflammatory activity in Sprague-Dawley rat chronic model of formalin-induced paw edema assessed as inhibition of rat paw edema at 40 mg/kg, po pre treated for 1 hr followed by formalin-stimulation and measured after 2 days by plethysmometeric method relative to control; assay type: functional; settings: 48 h, time 2 day; how it was run: as §4
Rattus norvegicus [12] = assay: Antiinflammatory activity in Sprague-Dawley rat chronic model of formalin-induced paw edema assessed as inhibition of rat paw edema at 40 mg/kg, po pre treated for 1 hr followed by formalin-stimulation and measured after 4 days by plethysmometeric method relative to control; assay type: functional; settings: 96 h, time 4 day; how it was run: as §4
Rattus norvegicus [13] = assay: Antiinflammatory activity in Sprague-Dawley rat chronic model of formalin-induced paw edema assessed as inhibition of rat paw edema at 40 mg/kg, po pre treated for 1 hr followed by formalin-stimulation and measured after 1 day by plethysmometeric method relative to control; assay type: functional; settings: 24 h; how it was run: as §4

Cc1nc(N)sc1C(=O)c1cnc2ccccn12
inhibition in vivo at 50 mg/kg (Rattus norvegicus [1]): 53%

Cc1ccc2ncc(C(=O)c3cnc(N)s3)n2c1
inhibition in vivo at 50 mg/kg (Rattus norvegicus [1]): 53%

Cc1cnc(NC(=O)C2=C(O)c3ccccc3S(=O)(=O)N2C)s1 [MELOXICAM]
Activity [2]: Toxic | Activity_index [3]: 12.19 mm | Activity (Rattus norvegicus [4]): Active | Activity [5]: Toxic | Activity_index [6]: 29.15 mm | Activity [7]: Non-Toxic | Activity [8]: Toxic

Cc1cccn2c(C(=O)c3sc(N)nc3-c3ccccc3)cnc12
inhibition in vivo at 50 mg/kg (Rattus norvegicus [1]): 20%

CN(C)c1nc(N)sc1C(=O)c1cnc2ccccn12
inhibition in vivo at 50 mg/kg (Rattus norvegicus [1]): 32%

Cc1ccc2ncc(C(=O)c3sc(N)nc3C)n2c1
inhibition in vivo at 50 mg/kg (Rattus norvegicus [1]): 33%

Cc1cccn2c(C(=O)c3cnc(N)s3)cnc12
inhibition in vivo at 50 mg/kg (Rattus norvegicus [1]): 31%

Cc1ccc(-c2cc(C(F)(F)F)nn2-c2ccc(S(N)(=O)=O)cc2)cc1 [CELECOXIB]
inhibition in vivo at 40 mg/kg (Rattus norvegicus [9]): 70% | inhibition in vivo at 40 mg/kg (Rattus norvegicus [10]): 68% | inhibition in vivo at 40 mg/kg (Rattus norvegicus [11]): 74% | inhibition in vivo at 40 mg/kg (Rattus norvegicus [12]): 70% | inhibition in vivo at 40 mg/kg (Rattus norvegicus [13]): 67%

Cc1ccn2c(C(=O)c3sc(N)nc3-c3ccccc3)cnc2c1
inhibition in vivo at 50 mg/kg (Rattus norvegicus [1]): 26%
